Shown are actives, neighbours in structure and some others; about 0.77% of the full set was active somewhere.
hIAP act: human IAP activators, primary screen, biochemical, luminescence, uHTS. activation factor at 10 µM. actives 0.16% (n = 330,000). AID 2524, 2010. purified human IAP, CDP-Star luminescence, 30 min; stronger effect = higher value; 1 = vehicle-only enzyme, 0 = enzyme-free background;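 active = activation factor of the enzyme at least 2-fold when tested at 20 µM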
Target sequence (P09923 whole entry, looked up): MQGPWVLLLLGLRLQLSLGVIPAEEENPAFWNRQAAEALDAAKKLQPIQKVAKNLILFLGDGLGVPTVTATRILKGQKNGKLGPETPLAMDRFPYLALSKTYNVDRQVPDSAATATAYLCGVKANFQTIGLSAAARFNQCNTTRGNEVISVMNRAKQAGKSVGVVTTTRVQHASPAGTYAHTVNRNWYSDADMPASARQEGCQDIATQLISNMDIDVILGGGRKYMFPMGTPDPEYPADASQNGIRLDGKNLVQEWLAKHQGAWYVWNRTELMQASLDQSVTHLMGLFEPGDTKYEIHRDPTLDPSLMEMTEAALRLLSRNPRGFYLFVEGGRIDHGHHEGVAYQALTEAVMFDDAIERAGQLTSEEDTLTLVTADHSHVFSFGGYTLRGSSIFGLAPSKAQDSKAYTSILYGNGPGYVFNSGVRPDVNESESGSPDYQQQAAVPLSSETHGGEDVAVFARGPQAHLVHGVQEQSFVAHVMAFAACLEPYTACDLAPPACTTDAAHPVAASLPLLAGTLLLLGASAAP
bIAP inhibitor: bovine intestinal alkaline phosphatase inhibitors, primary screen, selectivity assay for TNAP inhibitor project, biochemical, bovine IAP, CDP-star luminescence. purified bovine IAP, 30 min. inhibition, % at 20 µM. 190,000 tested, under 10 active. AID 1019, 2008;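 active = over 50% inhibition of intestinal alkaline phosphatase at 20 µM in the single-dose screen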
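System: purified bovine intestinal alkaline phosphatase (IAP) enzyme; Input: IAP diluted 1/65,000,000 in the well; Measured by: CDP-star luminescence signal; Compound dosing: 20 µM single dose; Incubation: 30 min reaction at room temperature.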
hIAP inh: human IAP inhibitors, primary screen, biochemical, luminescence, uHTS. AID 2544, 2010. purified IAP, CDP-Star luminescence, 30 min. inhibition, % at 10 µM. actives 0.12% (n = 330,000);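 active = inhibition reaching a set limit with compound at 10 µM in the primary screen, cut at about 35% in these data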
bIAP activator: bovine intestinal alkaline phosphatase activators, primary screen, biochemical, bovine IAP, CDP-star luminescence. alkaline phosphatase, intestinal [Bos taurus]. purified bovine IAP, 30 min; stronger effect = higher value; fold of DMSO-control signal, blank-subtracted. activation factor at 20 µM. actives 0.17% (n = 200,000);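 active = activation factor of 2 or more at 20 µM, a signal rise over negative controls twice the positive control's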
mIAP act: activators of mouse IAP, primary screen, biochemical, luminescence, uHTS; intestinal alkaline phosphatase [Mus musculus]; muIAP, CDP-Star luminescence, 30 min; stronger effect = higher value; 1 = vehicle-only enzyme signal, 0 = enzyme-free wells; activation factor at 10 µM; actives 0.24% (n = 330,000);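 active = activation factor of at least 2 at 20 µM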
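System: Mouse IAP enzyme | Also added: CDP-Star substrate | Dosing: Compounds dispensed in DMSO | Schedule: 30 min enzyme-substrate-compound incubation at room temperature | Technique: Chemiluminescence readout | Control set: DMSO-only wells and no-enzyme negative control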
mIAP block: inhibitors of mouse IAP, primary screen, biochemical, luminescence, uHTS. intestinal alkaline phosphatase [Mus musculus]. purified mouse IAP, CDP-Star luminescence, 30 min. inhibition, % at 10 µM. actives 0.2% (n = 330,000);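 active = inhibition of at least 40% at 10 µM in the primary screen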
hIAP act conf: human IAP activators, confirmation, biochemical, luminescence, single concentration, uHTS hits | shares compounds with hIAP act | purified IAP, CDP-Star luminescence, 30 min; stronger effect = lower value | activation (%Activity, negative = activation), % at 8.3 µM | actives 10% (n = 880) | AID 434926, 2010;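 active = at least twofold enzyme activation in any of six single-dose repeats, which the averaged readout prints as negative percent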
Numbers stand for hits; 0 = inactive; - = not tested or not shown.

SMILES | hIAP act | bIAP inhibitor | hIAP inh | bIAP activator | mIAP act | mIAP block | hIAP act conf
Cc1cc2cc(CNC(=S)NCc3ccccc3)ccc2n1C | 0 | 0 | 0 | 0 | 2.3 | 0 | -
COc1cc2c(cc1OC)C1=C(C#N)CC/C(=N\S(=O)(=O)c3ccccc3)N1CC2 | 0 | 0 | 0 | 0 | 0 | 0 | -
COc1ccc(OC)c(C(=O)NC(CC(N)=O)c2ccc(NCc3ccc(F)c(F)c3)c([N+](=O)[O-])c2)c1 (configuration not stated) | 0 | - | 0 | - | 0 | 48.5 | -
CC(C)Oc1ccc(C(=O)Nc2ncn[nH]2)cc1 | 2 | - | 0 | - | 0 | 0 | -65
C#CCOCCOCCOCCNc1nc(N2CCOCC2)nc(N2CCN(C(=O)CCCCCCCCCCNC(=O)[C@@H](CCSC)n3cc(CCO)nn3)CC2)n1 | 0 | - | 0 | - | 0 | 0 | -
O=C(CSc1nnnn1-c1ccc(Cl)cc1)NC1CCS(=O)(=O)C1 (configuration not stated) | 0 | - | 0 | - | 0 | 0 | -
O=C(N/N=C/c1ccoc1)c1cccc(OC(F)(F)C(F)F)c1 | 0 | - | 0 | - | 0 | 0 | -
O=C(NC(=S)Nc1ccccc1O)c1ccccc1Cl | 0 | 0 | 0 | 0 | 0 | 0 | -
O=C(NCCN1CCCCC1)Nc1ccc(F)c(Cl)c1 | 0 | 0 | 0 | 0 | 0 | 0 | -
NC(=O)c1nc(-c2ccco2)nc2c1[nH]c(=O)n2-c1ccc(Cl)c(Cl)c1 | 2.1 | - | 0 | - | 0 | 0 | 0
CCOc1ccc(S(=O)(=O)Nc2ncn[nH]2)cc1 | 0 | - | 0 | - | 0 | 0 | -
C=CCN1C=CC(=CC=C(C#N)C#N)C=C1 | 0 | - | 35 | - | 0 | 0 | 0
CCS(=O)(=O)Nc1cc2c3c(c1)CCC(=O)N3CCC2 | 0 | - | 37 | - | 0 | 0 | 0
S=C(NCc1ccncc1)Nc1ccc(Cl)cc1 | 2 | 0 | 0 | 0 | 0 | 0 | 0
CSc1ccccc1NC(=O)c1csc(C)c1 | 0 | - | 35 | - | 0 | 0 | 0
COc1ccc(F)cc1S(=O)(=O)n1nc(C)cc1C | 0 | - | 40 | - | 0 | 0 | 0
O=C(O)CCC(=O)Nc1ccccc1C(=O)NC1CCCCC1 | 2.1 | 0 | 0 | 0 | 0 | 0 | 0
Cc1ccc(Nc2nc(-c3ccc(F)cc3)cs2)nc1 | 0 | - | 0 | - | 0 | 0 | -
CC(=O)c1ccc(N=Nc2ccc(N(C)C)cc2)cc1 | 0 | 0 | 0 | 0 | 0 | 0 | -
COC(=O)CN1C(=O)C(O)(CC(=O)c2ccc(C)cc2)c2ccccc21 (configuration not stated) | 0 | 0 | 37 | 0 | 0 | 0 | 0
CC(=O)N[C@@H](C)C(=O)N1CCN(S(=O)(=O)c2ccc(Cl)cc2)CC1 | 2.8 | 0 | 0 | 0 | 0 | 0 | 0
Oc1ccc(N=Nc2c(O)ccc3ccccc23)cc1 | 0 | 0 | 45 | 0 | 0 | 0 | -92
COc1ccc(-c2nc(NC(=O)c3n[nH]c(=O)c4ccccc34)sc2C)cc1 | 2.1 | 0 | 0 | 0 | 0 | 0 | 0
C/C(=N\NC(=O)C1CC1)c1ccccc1Br | 0 | - | 35 | - | 0 | 0 | 0
CC(C)NC(=O)Nc1ccc2c(c1)C(=O)N([C@H](C)CO)C[C@H](C)[C@@H](CN(C)C(=O)NC1CCCCC1)O2 | 0 | - | 0 | - | 0 | 0 | -
SMILES | hIAP act | bIAP inhibitor | hIAP inh | bIAP activator | mIAP act | mIAP block | hIAP act conf
Cc1cc(C)c2c(NC(=S)NC(=O)c3ccccc3)n[nH]c2n1 | 0 | 0 | 0 | 0 | 0 | 0 | -
CC(=O)Nc1cccc(-c2csc(Nc3ccccn3)n2)c1 | 2.18 | 0 | 0 | 0 | 0 | 0 | -94.1
COc1cccc(CC(NC(C)=O)C(=O)NC2CCN(C(=O)NCc3ccccc3)CC2)c1 (configuration not stated) | 0 | - | 0 | - | 0 | 0 | -
CC(=C/c1ccco1)/C=N/NC(=O)c1nnn(-c2nonc2N)c1CN(C)C | 0 | 0 | 0 | 0 | 0 | 0 | -
O=C(NCCCNC(=O)c1ccc(-c2cccc(Cl)c2)o1)c1cnccn1 | 0 | - | 0 | - | 0 | 0 | -
Cc1ccc(C)c(NC(=S)NCCSc2ccc(Cl)cc2)c1 | 0 | 0 | 0 | 0 | 0 | 0 | -
COc1ccc(OC)c(CCNC(=O)c2ccccc2NC(=O)C2=C(C)OCCS2)c1 | 0 | - | 0 | - | 0 | 0 | -
CCCc1nc(NCCCOCC)c2nnn(Cc3ccccc3)c2n1 | 0 | - | 0 | - | 0 | 0 | -
CCCn1c(=O)c(C(=O)NNC(=O)c2ccc(Cl)cc2Cl)c(O)c2ccccc21 | 2.9 | - | 0 | - | 0 | 0 | 0
O=C(Nc1cccc(-c2cccc(F)c2)c1)C1CCN(C2CCOCC2)CC1 | 2.9 | - | 0 | - | 0 | 0 | 0
COc1ccc(C(C)NC(=S)NCc2ccc(F)cc2)cc1OC (configuration not stated) | 0 | - | 0 | - | 0 | 0 | -
O=C(Nc1ccc2c(c1)C(=O)NC2=O)c1cc(Cl)ccc1Cl | 0 | - | 0 | - | 0 | 0 | -
Cc1ccc(S(=O)(=O)N(CC(=O)Nc2ccc(C)cc2C)C(=O)N2CCN(C)CC2)cc1 | 0 | - | 36 | - | 0 | 0 | -55
CCCCC(=O)NC(=S)Nc1ccccc1C(=O)Nc1ccccc1 | 0 | 0 | 0 | 0 | 0 | 0 | -
Cc1cc(NC(=O)CSc2ncnc3sccc23)no1 | 0 | 0 | 0 | 0 | 0 | 0 | -
COc1ccc(CCNC(=O)c2cc(-c3cc(C)ccc3O)n[nH]2)cc1OC | 2.7 | 0 | 0 | 2 | 0 | 0 | 0
Cc1nc2c3ccccc3nc(NNC(=O)CCC(=O)N3CCN(c4ccc(F)cc4)CC3)n2n1 | 0 | - | 0 | - | 0 | 0 | -
CCOc1ccc(/C=N/NC(=O)c2[nH]ncc2Br)c(O)c1 | 2.08 | 0 | 0 | 0 | 0 | 0 | -294.4
Cc1ccc(O)c(/C=N/NC(=O)c2[nH]ncc2Br)c1 | 2.23 | 0 | 0 | 0 | 0 | 0 | 0
CCc1cc2c(cc3c(=O)n(CC(=O)NCCCN4CCCCCC4)nc(CC)n32)s1 | 0 | - | 0 | - | 0 | 0 | -
C=C1CCN([C@@H](CC(C)C)C(=O)NCc2ccc(Cl)c(Cl)c2)S(=O)(=O)c2ccccc21 | 0 | - | 0 | - | 0 | 0 | -
NC(=S)N/N=C/c1ccccc1O | 0 | - | 0 | - | 0 | 0 | -
Oc1cccc(/C=N/Nc2nn3cnnc3c3ccccc23)c1 | 0 | - | 0 | - | 0 | 0 | -
Cc1ccc(S(=O)(=O)NCC(=O)N/N=C/c2ccccc2O)cc1 | 2.2 | 0 | 0 | 0 | 0 | 0 | 0
COc1ccccc1/C=C/C=N/n1c(-c2cc(C)[nH]n2)n[nH]c1=S | 2.1 | 0 | 0 | 0 | 0 | 0 | 0
